CHRM5 PAM: CHRM5 positive allosteric modulation | 360,000 compounds, 0.3% hits | CHO-K1 hM5, Fluo-8 calcium, ACh EC20 PAM; 0% = ACh EC20, 100% = ACh EC100 | activation, % at 3 µM | P08912;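 active = activation above the run cutoff, the mean activation of all test compounds plus 3 SD, cut at about 18% in these data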
Target sequence (P08912 whole entry, looked up): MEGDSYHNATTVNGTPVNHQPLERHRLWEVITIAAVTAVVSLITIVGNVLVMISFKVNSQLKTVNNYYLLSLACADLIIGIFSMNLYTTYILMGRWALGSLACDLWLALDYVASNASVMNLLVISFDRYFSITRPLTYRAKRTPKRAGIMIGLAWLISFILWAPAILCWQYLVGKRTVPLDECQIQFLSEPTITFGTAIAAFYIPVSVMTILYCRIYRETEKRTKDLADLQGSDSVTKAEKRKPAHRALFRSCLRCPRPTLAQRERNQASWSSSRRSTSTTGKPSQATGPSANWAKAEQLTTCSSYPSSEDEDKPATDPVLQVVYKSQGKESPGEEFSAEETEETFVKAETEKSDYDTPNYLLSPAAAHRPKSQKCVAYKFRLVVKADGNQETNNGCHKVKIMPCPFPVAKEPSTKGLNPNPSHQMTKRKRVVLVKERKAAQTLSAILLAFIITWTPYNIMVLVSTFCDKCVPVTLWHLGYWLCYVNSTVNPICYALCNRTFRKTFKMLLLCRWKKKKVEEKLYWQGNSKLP
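Test system: CHO-K1 hM5 cells / Doses: single-point, 3 µM nominal / Times: Post-acetylcholine fluorescence recording 140 s / Technique: Fluo-8 calcium fluorescence / Measure: Max/basal fluorescence ratio as % of EC20–EC100 ACh window / Benchmarks: low control EC20 acetylcholine (0%), high control EC100 acetylcholine (100%) / Replicates: one well per compound, no replicates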
M4 ag: CHRM4 agonism in calcium assay. P08173. CHO-K1 hM4/Gqi5, Fluo-8 calcium fluorescence; vehicle 0%, full acetylcholine response 100%. 360,000 compounds, 0.14% hits. activation, % at 3 µM. AID 624127;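 active = activation above the run mean over all test wells plus 3 SD, cut at about 32% in these data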;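 also: peak over basal fluorescence ratio per well then scaled between controls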
CHRM4 antagonist: blocks acetylcholine activation of human M4 receptor. inhibition, % at 3 µM. 360,000 compounds, 0.73% hits. CHO-hM4 cells, ACh EC80, Fluo-8 calcium fluorescence. P08173;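 active = inhibition above its plate's cutoff, the mean inhibition of sample wells plus 3 SD, cut at about 27% in these data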
CHRM4 PAM: positive allosteric modulators of human muscarinic M4 receptor; P08173; CHO-K1 hM4/Gqi5, Fluo-8 calcium fluorescence, ACh EC20; 0% = ACh EC20, 100% = maximal ACh; activation, % at 3 µM; 360,000 compounds, 0.4% hits;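 active = activation above its plate's cutoff, the mean activation of sample wells plus 3 SD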
CHRM5 agonist: CHRM5 agonism in calcium assay | AID 624037 | P08912 | activation, % at 3 µM | 360,000 compounds, 0.19% hits | CHO-K1 hM5 cells, Fluo-8 calcium fluorescence; 0% DMSO wells, 100% maximal acetylcholine response;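 active = activation above the run's mean over test compounds plus 3 SD, cut at about 23% in these data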;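 also: signal is peak over basal fluorescence ratio across the kinetic read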
CHRM5 antagonist: blocks acetylcholine activation of human M5 receptor | P08912 | CHO-hM5 cells, Fluo-8 calcium fluorescence, ACh EC80 | inhibition, % at 3 µM | 360,000 compounds, 0.59% hits;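 active = inhibition above a per-plate cutoff, the mean of that plate's test compounds plus 3 SD, cut at about 27% in these data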
Numbers stand for hits; - = inactive. The list is not random: actives were taken first. Their share in the collection is about 1.9%.

SMILES	CHRM5 PAM	M4 ag	CHRM4 antagonist	CHRM4 PAM	CHRM5 agonist	CHRM5 antagonist
COCOCCn1cc(CN2CCS(=O)(=O)N(Cc3ccc(-c4ccc(Cl)nc4)cc3)C(C)C2=O)nn1 (stereo unspecified)	-	-	-	-	-	-
COc1ccc2oc(C(=O)Nc3nccs3)c(C)c2c1	-	-	-	-	-	-
Cn1nc(C(C)(C)C)cc1C(=O)N1CCCCC1c1cc(C(=O)N2CCOCC2)no1 (stereo unspecified)	-	-	-	-	-	-
COc1ccc(-c2csc(C(O)c3ccc(F)cc3)n2)cc1 (stereo unspecified)	-	47.4	-	-	-	-
CCCNC(=O)C(Cc1ccc(F)cc1)NC(=O)c1ccc(C#N)cc1 (stereo unspecified)	-	-	-	-	-	-
CC1(C)Cc2c(cnn2-c2ccccc2)C(=O)/C1=N\NC(=O)c1ccncc1	-	-	-	18.0	-	-
O=C(NCCc1c[nH]c2ccccc12)OCCCCOC(=O)NCCc1c[nH]c2ccccc12	-	-	32	-	-	-
CCOC(=O)CC1CCCCN1C(=O)c1cc(COc2cccc3cnccc23)on1 (stereo unspecified)	-	32	55	-	-	40
CC(=O)c1ccccc1OC(=O)c1ccco1	-	-	-	22.9	-	-
O=C(CSc1nc2ccc(Nc3nc(N4CCOCC4)nc(N4CCOCC4)n3)cc2s1)Nc1ccccc1F	-	-	-	-	-	-
NS(=O)(=O)c1ccc(-c2ccc(/C=N/Nc3ccc(C(=O)O)cc3)o2)cc1	-	-	-	-	-	-
CCOCCCNC(=O)Cn1ncc2c(=O)oc3ccccc3c21	-	-	39	-	-	-
Cc1ccc2c(c1)NC(=O)C(CC(=O)Nc1ccc(CN3CCC(C)CC3)cc1)O2 (stereo unspecified)	-	-	99	-	-	71
NC(=O)c1ccccc1N/C=C/C(=O)c1ccc(F)cc1	-	-	-	-	-	-
NC(=O)c1nsc(C(=O)N(c2cccc(F)c2)C(C(=O)NCC2CCCO2)c2c[nH]c3ccccc23)c1N (stereo unspecified)	-	-	-	-	-	-
O=C1C(Cl)=C(Nc2ccc3cn[nH]c3c2)C(=O)c2ccccc21	-	-	39.1	-	-	28.5
CC1CCCCN1CC(=O)NC(c1ccccc1)c1ccccc1 (stereo unspecified)	-	-	-	-	-	-
CN1c2ccccc2-c2nc3ccccc3n2C1c1cccs1 (stereo unspecified)	18	-	-	-	-	-
Cc1cc(Cl)ccc1OC(C)C(=O)Nc1ccc(C(=O)Nc2ccccc2C(=O)O)cc1 (stereo unspecified)	-	-	-	23.4	-	-
COc1ccc(C(=O)C2CCCN(C3Cc4ccccc4C3)C2)cc1OC (stereo unspecified)	-	-	29	-	-	-
Cc1c(N=NC2=C(O)CC(C)(C)CC2=O)cc2c(c1[N+](=O)[O-])C(C)(C)CC2(C)C	23.1	-	-	-	-	-
O=C(NCCc1ccccc1F)C1CCC(=O)N(CCCN2CCCC2=O)C1 (stereo unspecified)	-	-	-	-	-	-
CCCCCCCC[n+]1cccc2c3ccccc3ccc21	-	-	64.6	-	-	36.4
O=C(C[C@H]1C/C=C\CC[C@H](Cc2ccc(F)cc2)C(=O)O[C@@H](c2ccccc2)CNC1=O)N[C@@H](CO)Cc1ccccc1	-	-	-	-	-	-
C[C@@H]1CN([C@@H](C)CO)C(=O)CCCn2nncc2CO[C@@H]1CN(C)C(=O)OCc1ccccc1	-	-	-	-	-	-
SMILES	CHRM5 PAM	M4 ag	CHRM4 antagonist	CHRM4 PAM	CHRM5 agonist	CHRM5 antagonist
O=C1Nc2ccccc2/C1=C/C(=O)c1cccs1	18.6	-	-	-	-	-
COc1ccccc1NC(=O)COC(=O)C1=NN(c2ccccc2)C(=O)CC1	18.8	-	-	-	-	-
COc1ccc(S(=O)(=O)N2CCOC23CCN(S(=O)(=O)c2ccc(F)cc2)CC3)cc1	-	-	29	-	-	-
Cc1ccc(NS(=O)(=O)c2cc(OCC(N)=O)c(C)cc2Cl)cc1C	-	-	-	-	34	-
COCC1CCN(C(=O)c2ccc3oc(C(C)C)nc3c2)C1 (stereo unspecified)	-	-	-	-	-	-
C[N+](C)(C)c1ccc(/C=N/Nc2nc(Cl)c(C#N)c(Cl)c2Cl)cc1	-	-	-	-	32	-
COc1ccc(NC(=O)C2CCN(S(=O)(=O)c3ccc(N4CCCC4=O)cc3)CC2)c(OC)c1	-	-	-	-	-	-
O=C(O)c1ccc(N/N=C/c2cccc(C(F)(F)F)c2)cc1	-	-	-	-	-	29
O=C(O)c1ccc(N/N=C/c2cccc(F)c2)cc1	-	-	-	-	-	-
C#CCN(Cc1ccco1)C(=O)c1cc(COc2cccc3cccnc23)on1	-	-	-	-	-	-
COc1ccc2[nH]cc(CCNC(=O)/C=C/[C@H]3O[C@@H](n4cc(C)c(=O)[nH]c4=O)C[C@@H]3O)c2c1	-	-	-	-	-	-
O=C(NCc1cccnc1)c1cccc(S(=O)(=O)N2CCOCC2)c1	31	-	-	-	-	-
CC(C)C[C@H](N)c1nnc(S(=O)(=O)Cc2ccc(F)cc2)o1	-	-	28	-	-	-
Cc1ccccc1S(=O)(=O)NC(=O)C1(C)CCN1C(=O)Cc1cc(F)ccc1F (stereo unspecified)	-	-	-	-	-	-
CC(=O)Nc1ccc(S(=O)(=O)Nc2cccc3cccnc23)cc1	-	-	-	-	-	-
O=C1NN=C2CCCCCC12 (stereo unspecified)	-	-	-	-	-	-
COc1ccc(C(CNC(=O)c2ccc(OCc3csc(C)n3)cc2)N2CCCC2)cc1 (stereo unspecified)	-	-	-	-	-	-
CC(NC(=O)Cn1c(=O)[nH]c2ccsc2c1=O)C12CC3CC(CC(C3)C1)C2 (stereo unspecified)	-	-	-	19	-	-
COc1ccc(NC(=O)C[C@H]2C(=O)N(c3ccc(OC)cc3)C[C@@H]2C)cc1	-	-	-	-	-	-
Cc1noc(C)c1CCC(=O)N1CCCC(N2CCN(c3ccc(F)cc3)CC2)C1 (stereo unspecified)	-	-	-	-	-	-
O=C(COc1ccc(Cl)cc1)Nc1ncc([N+](=O)[O-])s1	-	-	-	-	-	31.0
COc1ccc(-c2nnc(SCC(=O)NC3CCCCC3)n2N)cc1	-	-	-	-	-	-
Cc1oc2nc(SCC(=O)N3CCCCC3)nc(N)c2c1C	-	-	-	20	-	-
Cc1cc(C)[n+](-c2ccc(C(C)C)cc2)c2[nH]c(=O)[nH]c(=O)c12	-	-	41	-	-	-
Cc1cccc(C)c1NC(=O)CS(=O)CC(=O)NCC1OCCc2ccccc21 (stereo unspecified)	22.6	-	-	-	-	-
CC1(C(=O)Nc2cccc(Oc3ccccc3)c2)CCN1Cc1ccccc1OC(F)F (stereo unspecified)	-	-	-	-	-	-
Fc1ccc(-c2cc(C(F)(F)C(F)F)[nH]n2)cc1	-	-	-	-	32	-

High-throughput results deposited in PubChem by The Scripps Research Institute Molecular Screening Center.
